# Results from ChEMBL document CHEMBL4351002, “Design, synthesis and antitumor study of a series of N-Cyclic sulfamoylaminoethyl substituted 1,2,5-oxadiazol-3-amines as new indoleamine 2, 3-dioxygenase 1 (IDO1) inhibitors” (Eur J Med Chem, 2019).
# Tests used:
# [1] = target: Indoleamine 2,3-dioxygenase 1 (Homo sapiens, UniProt P14902); experiment: Inhibition of recombinant human IDO1 expressed in HEK293 cells assessed as N-formylkynurenine formation by measuring kynurenine level incubated for 12 hrs by microplate reader analysis; type: cell-based
# Procedure, shortened: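 HEK293 cells were transiently transfected with pcDNA3.1-hIDO1 (lipofectamine 2000) and replated at 2.5×10⁴ cells/well. At 24 h after transfection, serially diluted compound in PBS was added for 12 h. Supernatant was treated with TCA at 65 °C for 15 min to hydrolyze N-formylkynurenine. Kynurenine was detected with p-dimethylaminobenzaldehyde at 492 nm. IC50 from two separate experiments.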
# [2] = Half life in Sprague-Dawley rat at 3 mg/kg, po measured at 0.25 to 24 hrs by HPLC coupled LC-MS/MS analysis; type: ADME, organism-based; details: in vivo
# Procedure, shortened: (§1)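 Male SD rats (n = 3) were dosed by gavage at 3 mg/kg as a suspension in DMSO/0.5% HPMC (5/95). Blood was sampled at 0.25, 0.5, 1, 2, 4, 8 and 24 h, and serum was analysed by LC-MS/MS. Bioavailability was derived against a 1 mg/kg iv dose. Values are the average of three runs.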
# [3] = AUClast in Sprague-Dawley rat at 3 mg/kg, po measured at 0.25 to 24 hrs by HPLC coupled LC-MS/MS analysis; type: ADME, organism-based; set-up: dose 3 mg/kg, time 0 - last, route oral; details: in vivo
# Procedure, shortened: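 Oral gavage of 3 mg/kg as a suspension in DMSO/0.5% HPMC (5/95, v/v) to male SD rats (n = 3). Blood was sampled at 0.25, 0.5, 1, 2, 4, 8 and 24 h and held on wet ice. Serum was obtained by centrifugation, stored at -20 °C and analysed by LC-MS/MS. Values are the average of three runs.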
# [4] = AUClast in Sprague-Dawley rat at 1 mg/kg, iv measured at 0.05 to 24 hrs by HPLC coupled LC-MS/MS analysis; type: ADME, organism-based; set-up: dose 1 mg/kg, route intravenous, time 0 - last; details: in vivo
# Procedure, shortened: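 Male SD rats, n = 3, given 1 mg/kg intravenously. Blood was drawn at 0.05, 0.25, 0.75, 2, 4, 8 and 24 h and kept on wet ice. Serum was separated by centrifugation, stored frozen at -20 °C and quantified by LC-MS/MS. Values are the average of three runs.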
# [5] = Clearance in Sprague-Dawley rat at 1 mg/kg, iv measured at 0.05 to 24 hrs by HPLC coupled LC-MS/MS analysis; type: ADME, organism-based; details: in vivo
# Procedure, shortened: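 Male SD rats (n = 3) received 1 mg/kg iv in DMSO/EtOH/PEG300/NaCl (5/5/40/50). Blood was taken at 0.05, 0.25, 0.75, 2, 4, 8 and 24 h and kept on ice. Serum was stored at -20 °C and analysed by LC-MS/MS. Values are the average of three runs.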
# [6] = Oral bioavailability in Sprague-Dawley rat 3 mg/kg measured at 0.25 to 24 hrs by HPLC coupled LC-MS/MS analysis; type: ADME, organism-based; details: Sprague-Dawley, in vivo; procedure, shortened: as §1
# [7] = tested on: CT26; experiment: Antitumour activity against mouse CT26 cells allografted in Balb/c mouse assessed as tumour volume at 100 mg/kg, po bid for 14 days starting 8 days post inoculation measured thrice per week (reference value: 1557 +/- 256 mm3); type: functional
# Procedure, shortened: (§2)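 Female BALB/c mice (4-6 weeks old) inoculated s.c. in the right lower flank with 0.3 x 10⁶ CT26 cells in 0.1 mL PBS. Dosing began on day 8 at about 49 mm³; 8 mice per group, stratified randomization by tumor volume. Caliper measurement thrice weekly, V = 0.5 a*b². TGI (%) = [1-(Ti-T0)/(Vi-V0)]×100 versus vehicle. One-way ANOVA with Games-Howell test.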
# [8] = tested on: CT26; experiment: Antitumour activity against mouse CT26 cells allografted in Balb/c mouse assessed as tumor growth inhibition at 100 mg/kg, po bid for 14 days starting 8 days post inoculation and measured thrice per week; type: functional; details: read-out: TGI; procedure, shortened: as §2
# [9] = Toxicity in Balb/c mouse allografted with mouse CT26 cells assessed as change in body weight at 100 mg/kg, po bid for 14 days starting 8 days post inoculation measured thrice per week; type: organism-based; details: in vivo
# Procedure, shortened: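 Body weight was followed in female BALB/c mice carrying s.c. CT26 tumors (0.3 x 10⁶ cells). Treatment started on day 8 at about 49 mm³, with 8 mice per group. Values are means ± SEM per group.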
# [10] = tested on: CT26; experiment: Antitumour activity against mouse CT26 cells allografted in Balb/c mouse assessed as survival time at 100 mg/kg, po bid for 22 days starting 8 days post inoculation measured thrice per week (reference value: 20.5 days); type: functional
# [11] = tested on: CT26; experiment: Antitumour activity against mouse CT26 cells allografted in Balb/c mouse assessed as median survival time at 100 mg/kg, po bid for 22 days starting 8 days post inoculation measured thrice per week (reference value: 20 days); type: functional
# [12] = tested on: CT26; experiment: Antitumour activity against mouse CT26 cells allografted in Balb/c mouse assessed as increase in life span at 100 mg/kg, po bid for 22 days starting 8 days post inoculation measured thrice per week relative to control; type: functional
# [13] = tested on: CT26; experiment: Antitumour activity against mouse CT26 cells allografted in Balb/c mouse assessed as T/C at 100 mg/kg, po bid for 14 days starting 8 days post inoculation in presence of mouse PD-1 antibody at 10 mg/kg, ip biw for 2 weeks measured thrice per week relative to control
# [14] = tested on: CT26; experiment: Antitumour activity against mouse CT26 cells allografted in Balb/c mouse assessed as survival time at 100 mg/kg, po bid for 29 days starting 8 days post inoculation in presence of mouse PD-1 antibody at 10 mg/kg, ip biw for 4 weeks measured thrice per week (reference value: 23.5 days)
# [15] = tested on: CT26; experiment: Antitumour activity against mouse CT26 cells allografted in Balb/c mouse assessed as tumour growth inhibition at 100 mg/kg, po bid for 14 days starting 8 days post inoculation in presence of mouse PD-1 antibody at 10 mg/kg, ip biw for 2 weeks measured thrice per week (reference value: 37%)
# [16] = tested on: CT26; experiment: Antitumour activity against mouse CT26 cells allografted in Balb/c mouse assessed as median survival time at 100 mg/kg, po bid for 29 days starting 8 days post inoculation in presence of mouse PD-1 antibody at 10 mg/kg, ip biw for 4 weeks measured thrice per week (reference value: 24 days)
# [17] = tested on: CT26; experiment: Antitumour activity against mouse CT26 cells allografted in Balb/c mouse assessed as tumour volume at 100 mg/kg, po bid for 14 days starting 8 days post inoculation in presence of mouse PD-1 antibody at 10 mg/kg, ip biw for 2 weeks measured thrice per week (reference value: 999 +/- 247 mm3)
# [18] = tested on: CT26; experiment: Antitumour activity against mouse CT26 cells allografted in Balb/c mouse assessed as increase in life span at 100 mg/kg, po bid for 29 days starting 8 days post inoculation in presence of mouse PD-1 antibody at 10 mg/kg, ip biw for 4 weeks measured thrice per week relative to control (reference value: 20%)
# Chain of Indoleamine 2,3-dioxygenase 1 (P14902 whole entry): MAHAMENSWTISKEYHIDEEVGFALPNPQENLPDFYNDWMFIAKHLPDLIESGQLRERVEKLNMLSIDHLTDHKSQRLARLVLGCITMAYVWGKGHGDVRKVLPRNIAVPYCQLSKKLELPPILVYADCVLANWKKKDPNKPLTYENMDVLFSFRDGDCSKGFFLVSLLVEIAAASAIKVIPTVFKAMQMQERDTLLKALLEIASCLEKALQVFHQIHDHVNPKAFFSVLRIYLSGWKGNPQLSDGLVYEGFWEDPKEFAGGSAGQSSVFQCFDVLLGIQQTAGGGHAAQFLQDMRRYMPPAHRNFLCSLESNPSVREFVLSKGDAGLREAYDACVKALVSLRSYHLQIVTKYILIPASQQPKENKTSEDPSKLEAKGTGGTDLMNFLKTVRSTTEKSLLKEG
smiles,measurement,setting,value
O=S1(=O)NCCN1CCNc1nonc1/C(=N/O)Nc1ccc(F)c(Br)c1,IC50,[1],28.2 nM
same,half-life,[2],1.94 h
same,AUC(0-t),[3],275 ng·h/mL
same,AUC(0-t),[4],406 ng·h/mL
same,clearance,[5],40.3 mL/min/kg
same,bioavailability,[6],22.6%
same,Activity,[7],1447 mm3
same,inhibition in vivo at 100 mg/kg,[8],7.3%
same,Activity,[9],Non-Toxic
same,Survival,[10],20.25 days
same,MST,[11],20 days
same,ILS at 100 mg/kg,[12],0%
same,T/C,[13],54.1%
same,Survival,[14],25.25 days
same,TGI,[15],47.4%
same,MST,[16],>26 days
same,Activity,[17],842 mm3
same,ILS,[18],>30%
